According to ChEMBL document CHEMBL1156002, “Synthesis, Raman, FT-IR, NMR spectroscopic characterization, antimicrobial activity, cytotoxicity and DNA binding of new mixed aza-oxo-thia macrocyclic compounds” (2009):
≈ marks a conversion by molar mass, not a printed value. Calls of active or inactive are those of the source. The rule behind the calls is not given here.

Experiments:
[1] = test system: Mycolicibacterium smegmatis; assay: Antibacterial activity against Mycobacterium smegmatis CCM 2067 after 24 hrs by agar disk diffusion assay; assay type: functional
Procedure, shortened: (§1)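 Disk diffusion with sterile 6 mm discs loaded with DMSO solutions of the test agents and placed on inoculated agar. Bacteria were pre-grown in Nutrient Broth at 30 °C for 24 h, and plates were incubated at 35 °C for 24 h. Each plate carried a reference antibiotic disc matched to the organism, and a DMSO-only solvent control was run.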

[2] = test system: A549; assay: Cytotoxicity against human A549 cells assessed as cell viability at 0.1 uM after 48 hrs by MTT assay; assay type: functional; settings: A549, 48 h, read-out: Activity
Procedure, shortened: (§2)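 Cells were seeded at 3.10³–5.10³ per well in RPMI 1640 with 10% FBS, 4 mM L-glutamine and penicillin/streptomycin, then held 24 h at 37 °C under 5% CO₂. Ligands (DMSO, final 0.5% v/v) were added at 0.1–100 for 24 or 48 h. MTT was added for 4 h and dissolved in 50% DMF/5% SDS. A570 was read, and cytotoxicity was calculated as 100×(OD treated/OD untreated).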

[3] = test system: Calf thymus DNA; assay: Binding affinity to calf thymus DNA assessed as change in electromagnetic spectrum at 500 uM by UV-vis spectroscopy; assay type: nucleic-acid assay; settings: Bos taurus
Procedure, shortened: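 CT-DNA was prepared in ddH₂O and judged protein-free by an A260/A280 ratio of 1.8:1. UV–visible absorption spectra of the DNA solution were recorded without ligand and with increasing ligand amounts.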

[4] = test system: Micrococcus luteus; assay: Antibacterial activity against Micrococcus luteus La 2971 after 24 hrs by broth micro dilution method; assay type: functional; settings: La 2971, 24 h
[5] = test system: A549; assay: Cytotoxicity against human A549 cells assessed as cell viability at 10 uM after 48 hrs by MTT assay; assay type: functional; settings: A549, 48 h, read-out: Activity; procedure, shortened: as §2
[6] = test system: Proteus vulgaris; assay: Antibacterial activity against Proteus vulgaris ATCC 8427 after 24 hrs by broth micro dilution method; assay type: functional; settings: ATCC 8427, 24 h
[7] = Cytotoxicity against human 23132/87 cells assessed as cell viability at 0.1 uM after 48 hrs by MTT assay; assay type: functional; settings: 23132-87, 48 h, read-out: Activity; procedure, shortened: as §2
[8] = Cytotoxicity against human 23132/87 cells assessed as cell viability at 0.1 uM after 24 hrs by MTT assay; assay type: functional; settings: 23132-87, 24 h, read-out: Activity; procedure, shortened: as §2
[9] = test system: Klebsiella pneumoniae; assay: Antibacterial activity against Klebsiella pneumoniae UC57 after 24 hrs by agar disk diffusion assay; assay type: functional; procedure, shortened: as §1
[10] = test system: Debaryomyces hansenii; assay: Antifungal activity against Debaryomyces hansenii DSM 70238 after 24 hrs by broth micro dilution method; assay type: functional; settings: DSM 70238, 24 h
Procedure, shortened: (§3)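 Broth microdilution was run in cation-adjusted Mueller Hinton Broth. Compounds were dissolved in DMSO at 2 mg mL^-1 and serially diluted two-fold. Yeast precultures were grown in Malt Extract Broth for 48 h. The final inoculum was about 10⁶ cfu mL^-1, and plates were incubated at 37 °C for 24 h. The MIC was read from this series.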

[11] = test system: Listeria monocytogenes; assay: Antibacterial activity against Listeria monocytogenes ATCC 15313 after 24 hrs by broth micro dilution method; assay type: functional; settings: ATCC 15313, 24 h
[12] = test system: A549; assay: Cytotoxicity against human A549 cells assessed as cell viability at 100 uM after 24 hrs by MTT assay; assay type: functional; settings: A549, 24 h, read-out: Activity; procedure, shortened: as §2
[13] = Cytotoxicity against human 23132/87 cells assessed as cell viability at 100 uM after 48 hrs by MTT assay; assay type: functional; settings: 23132-87, 48 h, read-out: Activity; procedure, shortened: as §2
[14] = test system: Kluyveromyces marxianus; assay: Antifungal activity against Kluyveromyces fragilis NRRL 2415 after 72 hrs by agar disk diffusion assay; assay type: functional
Procedure, shortened: (§4)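 Sterile 6 mm paper discs were loaded with ligand solution freshly prepared in DMSO and placed on inoculated agar. The inoculum came from broth cultures: bacteria in Nutrient Broth at 30 °C for 24 h, yeasts in Malt Extract Broth for 48 h. Plates were incubated at 35 °C for 24 h (bacteria) or 25 °C for 72 h (yeasts). A DMSO solvent control and a reference antibiotic disc were included on each plate.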

[15] = test system: Rhodotorula mucilaginosa; assay: Antifungal activity against Rhodotorula rubra DSM 70403 after 24 hrs by broth micro dilution method; assay type: functional; settings: DSM 70403, 24 h; procedure, shortened: as §3
[16] = test system: A549; assay: Cytotoxicity against human A549 cells assessed as cell viability at 0.1 uM after 24 hrs by MTT assay; assay type: functional; settings: A549, 24 h, read-out: Activity; procedure, shortened: as §2
[17] = test system: A549; assay: Cytotoxicity against human A549 cells assessed as cell viability at 1 uM after 48 hrs by MTT assay; assay type: functional; settings: A549, 48 h, read-out: Activity; procedure, shortened: as §2
[18] = test system: Debaryomyces hansenii; assay: Antifungal activity against Debaryomyces hansenii DSM 70238 after 72 hrs by agar disk diffusion assay; assay type: functional; procedure, shortened: as §4
[19] = test system: A549; assay: Induction of apoptosis in human A549 cells assessed as DNA fragmentation at 100 uM after 24 hrs by DNA fragmentation assay; assay type: functional, cell-based
Procedure, shortened: (§5)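 10 × 10⁴ cells were seeded in 6-well plates and treated with ligand for 24 h. Cells were then collected and washed in PBS, and DNA was extracted with a kit. Extracts were run on 1.5% agarose alongside a 100 bp marker, an untreated control and DMSO-treated controls, and ladders were visualized under UV.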

[20] = Cytotoxicity against human 23132/87 cells assessed as cell viability at 1 uM after 48 hrs by MTT assay; assay type: functional; settings: 23132-87, 48 h, read-out: Activity; procedure, shortened: as §2
[21] = test system: Hanseniaspora guilliermondii; assay: Antifungal activity against Hanseniaspora guilliermondii DSM 3432 after 72 hrs by agar disk diffusion assay; assay type: functional; procedure, shortened: as §4
[22] = test system: Candida albicans; assay: Antifungal activity against Candida albicans ATCC 10231 after 24 hrs by broth micro dilution method; assay type: functional; settings: ATCC 10231, 24 h; procedure, shortened: as §3
[23] = test system: 23132-87; assay: Induction of apoptosis in human 23132/87 cells assessed as DNA fragmentation at 100 uM after 24 hrs by DNA fragmentation assay; assay type: functional, cell-based; procedure, shortened: as §5
[24] = test system: A549; assay: Cytotoxicity against human A549 cells assessed as cell viability at 1 uM after 24 hrs by MTT assay; assay type: functional; settings: A549, 24 h, read-out: Activity; procedure, shortened: as §2
[25] = test system: Staphylococcus aureus; assay: Antibacterial activity against Staphylococcus aureus ATCC 6538 after 24 hrs by broth micro dilution method; assay type: functional; settings: ATCC 6538, 24 h
[26] = test system: Pseudomonas aeruginosa; assay: Antibacterial activity against Pseudomonas aeruginosa ATCC 27853 after 24 hrs by agar disk diffusion assay; assay type: functional; procedure, shortened: as §1
[27] = test system: Klebsiella pneumoniae; assay: Antibacterial activity against Klebsiella pneumoniae UC57 after 24 hrs by broth micro dilution method; assay type: functional; settings: UC57, 24 h
[28] = test system: Kluyveromyces marxianus; assay: Antifungal activity against Kluyveromyces fragilis NRRL 2415 after 24 hrs by broth micro dilution method; assay type: functional; settings: NRRL 2415, 24 h; procedure, shortened: as §3
[29] = test system: A549; assay: Cytotoxicity against human A549 cells assessed as cell viability at 10 uM after 24 hrs by MTT assay; assay type: functional; settings: A549, 24 h, read-out: Activity; procedure, shortened: as §2
[30] = test system: Escherichia coli; assay: Antibacterial activity against Escherichia coli ATCC 11230 after 24 hrs by agar disk diffusion assay; assay type: functional; procedure, shortened: as §1
[31] = test system: Bacillus cereus; assay: Antibacterial activity against Bacillus cereus ATCC 7064 after 24 hrs by agar disk diffusion assay; assay type: functional; procedure, shortened: as §1
[32] = test system: Staphylococcus aureus; assay: Antibacterial activity against Staphylococcus aureus ATCC 6538 after 24 hrs by agar disk diffusion assay; assay type: functional; procedure, shortened: as §1
[33] = test system: Candida albicans; assay: Antifungal activity against Candida albicans ATCC 10231 after 72 hrs by agar disk diffusion assay; assay type: functional; procedure, shortened: as §4
[34] = test system: A549; assay: Induction of apoptosis in human A549 cells assessed as change in nuclear appearance at 100 uM after 24 hrs by hoechst nuclear staining; assay type: functional, cell-based
Procedure, shortened: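 Cells grown in 6-well plates were treated for 24 h, washed three times in PBS and fixed in ice-cold methanol for 10 min. They were stained with Hoechst 33258 for 5 min, destained in double-distilled water for 5 min and examined by fluorescence microscopy. Untreated and DMSO-treated cells served as controls.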

Activity [3] | MIC [4] | MIC [6] | MIC [10] | MIC [11] | MIC [15] | SMILES | inhibition zone (IZ) [1] | viability at 0.1 µM [2] | viability at 10 µM [5] | viability at 0.1 µM [7] | viability at 0.1 µM [8] | inhibition zone (IZ) [9] | viability at 100 µM [12] | viability at 100 µM [13] | inhibition zone (IZ) [14] | viability at 0.1 µM [16] | viability at 1 µM [17] | inhibition zone (IZ) [18] | Activity [19] | viability at 1 µM [20] | other results
inactive | 12.5 µg/mL (≈ 19 µM) | 25 µg/mL (≈ 37.9 µM) | 3.12 µg/mL (≈ 4.74 µM) | 25 µg/mL (≈ 37.9 µM) | 6.25 µg/mL (≈ 9.49 µM) | O=C1CCSCCC(=O)Nc2nc(nc(-c3ccccc3)n2)NC(=O)CCSCCC(=O)Nc2nc(nc(-c3ccccc3)n2)N1 | 9 mm | > 86% | > 86% | > 86% | > 86% | 13 mm | > 86% | > 86% | 16 mm | > 86% | > 86% | 18 mm | inactive | > 86% | inhibition zone (IZ) [21]: 19 mm; MIC [22]: 3.12 µg/mL (≈ 4.74 µM); Activity [23]: inactive; viability at 1 µM [24]: > 86%; MIC [25]: 25 µg/mL (≈ 37.9 µM); inhibition zone (IZ) [26]: 11 mm; MIC [27]: 12.5 µg/mL (≈ 19 µM); MIC [28]: 6.25 µg/mL (≈ 9.49 µM); viability at 10 µM [29]: > 86%; inhibition zone (IZ) [30]: 10 mm; inhibition zone (IZ) [31]: 13 mm; inhibition zone (IZ) [32]: 10 mm; inhibition zone (IZ) [33]: 19 mm; Activity [34]: inactive
inactive | 6.25 µg/mL (≈ 8.65 µM) | 12.5 µg/mL (≈ 17.3 µM) | 1.56 µg/mL (≈ 2.16 µM) | 25 µg/mL (≈ 34.6 µM) | 3.12 µg/mL (≈ 4.32 µM) | O=C1CCSSCCC(=O)Nc2nc(nc(-c3ccccc3)n2)NC(=O)CCSSCCC(=O)Nc2nc(nc(-c3ccccc3)n2)N1 | 11 mm | > 86% | > 86% | > 86% | > 86% | 16 mm | > 86% | > 86% | 21 mm | > 86% | > 86% | 22 mm | inactive | > 86% | inhibition zone (IZ) [21]: 22 mm; MIC [22]: 3.12 µg/mL (≈ 4.32 µM); Activity [23]: inactive; viability at 1 µM [24]: > 86%; MIC [25]: 12.5 µg/mL (≈ 17.3 µM); inhibition zone (IZ) [26]: 11 mm; MIC [27]: 6.25 µg/mL (≈ 8.65 µM); MIC [28]: 1.56 µg/mL (≈ 2.16 µM); viability at 10 µM [29]: > 86%; inhibition zone (IZ) [30]: 10 mm; inhibition zone (IZ) [31]: 15 mm; inhibition zone (IZ) [32]: 12 mm; inhibition zone (IZ) [33]: 19 mm; Activity [34]: inactive
